Source: ChEMBL document CHEMBL2429855, “Efforts toward broadening the spectrum of arylomycin antibiotic activity” (Bioorg Med Chem Lett, 2013)
Values after ≈ are worked out from the molar mass of the structure shown.

Tests used:
[1] = system: Staphylococcus epidermidis; test: Antibacterial activity against wild type Staphylococcus epidermidis RP62A assessed as growth inhibition after 22 hrs by broth microdilution method; type: functional
Outline: (§1)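 MIC by broth microdilution against wild-type S. epidermidis RP62A, MSSA 8325, MRSA USA300 and E. coli MG1655. Also tested: S. aureus 8325 and E. coli MG1655 mutants made sensitive by mutating the resistance-conferring SPase Pro residue, an lptD hyperpermeable E. coli (outer membrane permeable to large molecules), and an E. coli combining lptD with SPase sensitization.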

Staphylococcus aureus [2] = test: Antibacterial activity against wild type methicillin-resistant Staphylococcus aureus USA300 assessed as growth inhibition after 22 hrs by broth microdilution method; type: functional; details: USA300, 22 h; outline: as §1
Escherichia coli [3] = test: Antibacterial activity against Escherichia coli MG1655 harboring lptD mutation assessed as growth inhibition after 22 hrs by broth microdilution method; type: functional; details: K-12 substr. MG1655, 22 h; outline: as §1
Escherichia coli [4] = test: Antibacterial activity against wild type Escherichia coli MG1655 assessed as growth inhibition after 22 hrs by broth microdilution method; type: functional; details: K-12 substr. MG1655, 22 h; outline: as §1
Staphylococcus aureus [5] = test: Antibacterial activity against wild type methicillin-sensitive Staphylococcus aureus 8325 assessed as growth inhibition after 22 hrs by broth microdilution method; type: functional; details: NCTC 8325, 22 h; outline: as §1
Signal peptidase I = Signal peptidase I (Escherichia coli K-12, UniProt P00803); test: Binding affinity to Escherichia coli type-1 signal peptidase lepB using decanoyl-LSSPAYNO2A-ADKabzPD and decanyol-LTPTAYNO2A-ASKKabzDD as substrate by fluorescence assay
Escherichia coli [6] = test: Antibacterial activity against Escherichia coli MG1655 harboring lptD lepB (P84L) mutation assessed as growth inhibition after 22 hrs by broth microdilution method; type: functional; details: K-12 substr. MG1655, 22 h; outline: as §1
Signal peptidase IB = target: T1, Signal peptidase IB (Staphylococcus aureus, UniProt P0A070); test: Binding affinity to Staphylococcus aureus type-1 signal peptidase using decanoyl-LSSPAYNO2A-ADKabzPD and decanyol-LTPTAYNO2A-ASKKabzDD as substrate by fluorescence assay
T1 sequence (P0A070 whole entry): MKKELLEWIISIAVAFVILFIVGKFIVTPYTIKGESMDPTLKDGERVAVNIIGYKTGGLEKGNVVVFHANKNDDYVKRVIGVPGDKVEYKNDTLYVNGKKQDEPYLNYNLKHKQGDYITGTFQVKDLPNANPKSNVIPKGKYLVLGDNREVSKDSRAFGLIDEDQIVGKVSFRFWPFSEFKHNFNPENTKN

Escherichia coli [7] = test: Antibacterial activity against Escherichia coli MG1655 harboring lepB (P84L) mutation assessed as growth inhibition after 22 hrs by broth microdilution method; type: functional; details: K-12 substr. MG1655, 22 h; outline: as §1
Staphylococcus aureus [8] = test: Antibacterial activity against Staphylococcus aureus 8325 harboring spsB (P29S) mutation assessed as growth inhibition after 22 hrs by broth microdilution method; type: functional; details: NCTC 8325, 22 h; outline: as §1

Row | Structure (SMILES) | MIC [1] | MIC (Staphylococcus aureus [2]) | MIC (Escherichia coli [3]) | MIC (Escherichia coli [4]) | MIC (Staphylococcus aureus [5]) | IC50 (Signal peptidase I) | MIC (Escherichia coli [6]) | IC50 (Signal peptidase IB) | MIC (Escherichia coli [7]) | MIC (Staphylococcus aureus [8])
1 | CCCCCCCCCCCCCCCC(=O)N(C)[C@H](CO)C(=O)N[C@H](C)C(=O)NCC(=O)N(C)[C@@H]1C(=O)N[C@@H](C)C(=O)N[C@H](C(=O)O)Cc2ccc(O)c(c2)-c2cc1ccc2OCCO | 1 µg/mL (≈ 1.08 µM) | > 64 µg/mL | 16 µg/mL (≈ 17.3 µM) | > 64 µg/mL | > 64 µg/mL | 75.7 nM | 0.02 µg/mL (≈ 0.0216 µM) | 4220 nM | 1 µg/mL (≈ 1.08 µM) | 8 µg/mL (≈ 8.65 µM)
2 | CCCCCCCCCCCCCCCC(=O)N(C)[C@H](CO)C(=O)N[C@H](C)C(=O)NCC(=O)N(C)[C@@H]1C(=O)N[C@@H](C)C(=O)N[C@H](CC(=O)NCC=O)Cc2ccc(O)c(c2)-c2cc1ccc2O | 32 µg/mL (≈ 34.2 µM) | > 64 µg/mL | > 64 µg/mL | > 64 µg/mL | > 64 µg/mL | 1010 nM | 2 µg/mL (≈ 2.14 µM) | > 21400 nM | > 64 µg/mL | > 64 µg/mL
3 | CCCCCCCCCCCCCCCC(=O)N(C)[C@H](CO)C(=O)N[C@H](C)C(=O)NCC(=O)N(C)[C@@H]1C(=O)N[C@@H](C)C(=O)N[C@H](C(=O)O)Cc2ccc(O)c(c2)-c2cc1ccc2OP(=O)(O)O | 0.3 µg/mL (≈ 0.312 µM) | > 64 µg/mL | 32 µg/mL (≈ 33.3 µM) | > 64 µg/mL | > 64 µg/mL | 146 nM | 0.03 µg/mL (≈ 0.0312 µM) | 1980 nM | 1 µg/mL (≈ 1.04 µM) | > 64 µg/mL
4 | CCCCCCCCCCCCCCCC(=O)N(C)[C@H](CO)C(=O)N[C@H](C)C(=O)NCC(=O)N(C)[C@@H]1C(=O)N[C@@H](C)C(=O)N[C@H](C(=O)NCC=O)Cc2ccc(O)c(c2)-c2cc1ccc2OP(=O)(OCc1ccccc1)OCc1ccccc1 | 1 µg/mL (≈ 0.846 µM) | > 64 µg/mL | 64 µg/mL (≈ 54.1 µM) | > 64 µg/mL | > 64 µg/mL | 195 nM | 0.3 µg/mL (≈ 0.254 µM) | 152 nM | 16 µg/mL (≈ 13.5 µM) | 32 µg/mL (≈ 27.1 µM)
5 | CCCCCCCCCCCCCCCC(=O)N(C)[C@H](CO)C(=O)N[C@H](C)C(=O)NCC(=O)N(C)[C@@H]1C(=O)N[C@@H](C)C(=O)N[C@H](C(=O)O)Cc2ccc(O)c(c2)-c2cc1ccc2OCCN | 0.1 µg/mL (≈ 0.108 µM) | 32 µg/mL (≈ 34.6 µM) | 4 µg/mL (≈ 4.33 µM) | > 64 µg/mL | > 64 µg/mL | 55.2 nM | 0.004 µg/mL (≈ 0.00433 µM) | 3460 nM | 0.5 µg/mL (≈ 0.541 µM) | 4 µg/mL (≈ 4.33 µM)
6 | CCCCCCCCCCCCCCCC(=O)N(C)[C@H](CO)C(=O)N[C@H](C)C(=O)NCC(=O)N(C)[C@@H]1C(=O)N[C@@H](C)C(=O)N[C@H](C(=O)NCC=O)Cc2ccc(O)c(c2)-c2cc1ccc2OCCN | 1 µg/mL (≈ 1.04 µM) | > 64 µg/mL | > 64 µg/mL | > 64 µg/mL | > 64 µg/mL | 87 nM | 0.06 µg/mL (≈ 0.0622 µM) | 332 nM | 2 µg/mL (≈ 2.07 µM) | 32 µg/mL (≈ 33.2 µM)
7 | CCCCCCCCCCCCCCCC(=O)N(C)[C@H](CO)C(=O)N[C@H](C)C(=O)NCC(=O)N(C)[C@@H]1C(=O)N[C@@H](C)C(=O)N[C@H](C(=O)NCC=O)Cc2ccc(O)c(c2)-c2cc1ccc2OCCO | 2 µg/mL (≈ 2.07 µM) | 64 µg/mL (≈ 66.2 µM) | 16 µg/mL (≈ 16.6 µM) | > 64 µg/mL | > 64 µg/mL | 9.31 nM | 0.03 µg/mL (≈ 0.031 µM) | 63.1 nM | 2 µg/mL (≈ 2.07 µM) | 8 µg/mL (≈ 8.28 µM)
8 | CCCCCCCCCCCCCCCC(=O)N(C)[C@H](CO)C(=O)N[C@H](C)C(=O)NCC(=O)N(C)[C@@H]1C(=O)N[C@@H](C)C(=O)N[C@H](C(=O)NCP(=O)(OCC)OCC)Cc2ccc(O)c(c2)-c2cc1ccc2O | 8 µg/mL (≈ 7.77 µM) | > 64 µg/mL | > 64 µg/mL | > 64 µg/mL | > 64 µg/mL | > 19400 nM | 2 µg/mL (≈ 1.94 µM) | > 19400 nM | > 64 µg/mL | > 64 µg/mL
9 | CCCCCCCCCCCCCCCC(=O)N(C)[C@H](CO)C(=O)N[C@H](C)C(=O)NCC(=O)N(C)[C@@H]1C(=O)N[C@@H](C)C(=O)N[C@H](C(=O)NCP(=O)(Oc2ccccc2)Oc2ccccc2)Cc2ccc(O)c(c2)-c2cc1ccc2O | > 64 µg/mL | > 64 µg/mL | > 64 µg/mL | > 64 µg/mL | > 64 µg/mL | > 17800 nM | 8 µg/mL (≈ 7.1 µM) | > 17800 nM | > 64 µg/mL | > 64 µg/mL
10 | CCCCCCCCCCCCCCCC(=O)N(C)[C@H](CO)C(=O)N[C@H](C)C(=O)NCC(=O)N(C)[C@@H]1C(=O)N[C@@H](C)C(=O)N[C@H](C(=O)NCC=O)Cc2ccc(O)c(c2)-c2cc1ccc2O | 2 µg/mL (≈ 2.17 µM) | 16 µg/mL (≈ 17.4 µM) | > 64 µg/mL | > 64 µg/mL | > 64 µg/mL | 16.3 nM | 0.06 µg/mL (≈ 0.0651 µM) | 53.1 nM | 4 µg/mL (≈ 4.34 µM) | 8 µg/mL (≈ 8.68 µM)
11 | CCCCCCCCCCCCCCCC(=O)N(C)[C@H](CO)C(=O)N[C@H](C)C(=O)NCC(=O)N(C)[C@@H]1C(=O)N[C@@H](C)C(=O)N[C@H](C(=O)NCP(=O)(OC)OC)Cc2ccc(O)c(c2)-c2cc1ccc2O | 8 µg/mL (≈ 7.98 µM) | > 64 µg/mL | > 64 µg/mL | > 64 µg/mL | > 64 µg/mL | 20000 nM | 2 µg/mL (≈ 2 µM) | > 20000 nM | 64 µg/mL (≈ 63.9 µM) | > 64 µg/mL
12 | CCCCCCCCCCCCCCCC(=O)N(C)[C@H](CO)C(=O)N[C@H](C)C(=O)NCC(=O)N(C)[C@@H]1C(=O)N[C@@H](C)C(=O)N[C@H](C(=O)NCP(=O)(O)O)Cc2ccc(O)c(c2)-c2cc1ccc2O | 8 µg/mL (≈ 8.21 µM) | 64 µg/mL (≈ 65.7 µM) | > 64 µg/mL | > 64 µg/mL | > 64 µg/mL | 842 nM | 0.1 µg/mL (≈ 0.103 µM) | 16400 nM | 4 µg/mL (≈ 4.11 µM) | > 64 µg/mL
13 | CCCCCCCCCCCCCCCC(=O)N(C)[C@H](CO)C(=O)N[C@H](C)C(=O)NCC(=O)N(C)[C@@H]1C(=O)N[C@@H](C)C(=O)N[C@H](C(=O)O)Cc2ccc(O)c(c2)-c2cc1ccc2O [ARYLOMYCIN C16] | 0.25 µg/mL (≈ 0.284 µM) | > 64 µg/mL | 16 µg/mL (≈ 18.2 µM) | > 64 µg/mL | > 64 µg/mL | 70 nM | 0.02 µg/mL (≈ 0.0227 µM) | 1800 nM | 0.5 µg/mL (≈ 0.567 µM) | 4 µg/mL (≈ 4.54 µM)
